# Bioassay records from PubChem BioAssay.
# In the library only some 2.3% were active in any assay of this set; here they are far more common.
# TAAR1 antagonist: human TAAR1 antagonism. CHO RD-HGA16 TAAR1, Fluo-8 calcium fluorescence, antagonist. inhibition, % at 3 µM. AID 624466. 1.5% of 360,000 active;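 active means inhibition above a per-plate cutoff, the mean inhibition of test compounds on that plate plus 3 SD, cut at about 49% in these data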;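 further: 0% = DMSO plus EC80 beta-PEA response and 100% = DMSO alone without agonist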
# Target sequence (Q96RJ0 whole entry, looked up): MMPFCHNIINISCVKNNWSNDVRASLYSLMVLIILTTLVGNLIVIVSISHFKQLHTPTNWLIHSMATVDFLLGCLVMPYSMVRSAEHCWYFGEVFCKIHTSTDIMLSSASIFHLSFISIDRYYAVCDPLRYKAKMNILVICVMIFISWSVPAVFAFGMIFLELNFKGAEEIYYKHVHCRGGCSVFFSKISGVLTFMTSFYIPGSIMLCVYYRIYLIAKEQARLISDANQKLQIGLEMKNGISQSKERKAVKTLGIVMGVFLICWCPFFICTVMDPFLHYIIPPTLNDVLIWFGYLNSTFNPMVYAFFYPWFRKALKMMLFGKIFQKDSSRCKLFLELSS
#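 Test system – hTAAR1-expressing CHO RD-HGA16 cells, Gα16-coupled · Also added – β-PEA at EC80 concentration, post-compound challenge · Compound – 3 µM, single point · Incubation – dye loading 75 min at 37 °C, then 30 min room temperature · Measured by – Fluo-8 intracellular calcium dye fluorescence, real-time kinetic reads · Benchmarks – vehicle and agonist controls · Replicates – singlicate, one well per test compound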
# OXTR potentiator: human OXTR potentiation; 0.061% of 320,000 active; P30559; CHO-OTR cells, Fluo-8 calcium fluorescence, potentiator mode; 0% = oxytocin EC15, 100% = EC100; activation, % at 3 µM;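 active means activation above that plate's cutoff, the mean activation of tested compounds plus 3 SD, cut at about 6.6% in these data, passing the limit was not always enough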;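 further: 100% uses oxytocin at 75 nM as the full agonist control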
# Target sequence (P30559 whole entry, looked up): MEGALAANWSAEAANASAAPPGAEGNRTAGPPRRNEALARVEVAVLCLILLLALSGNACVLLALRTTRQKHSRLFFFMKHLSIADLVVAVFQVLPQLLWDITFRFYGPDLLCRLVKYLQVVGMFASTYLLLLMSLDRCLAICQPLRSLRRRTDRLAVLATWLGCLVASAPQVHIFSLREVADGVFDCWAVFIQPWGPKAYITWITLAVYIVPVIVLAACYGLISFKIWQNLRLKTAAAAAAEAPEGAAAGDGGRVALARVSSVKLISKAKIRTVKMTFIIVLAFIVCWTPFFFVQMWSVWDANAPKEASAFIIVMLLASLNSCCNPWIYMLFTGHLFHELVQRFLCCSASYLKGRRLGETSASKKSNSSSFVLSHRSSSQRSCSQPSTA
#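 Assay system: CHO-OTR cells, human receptor / Also added: oxytocin at about EC15, sub-maximal agonist stimulus / Dosing: single dose, 3.0 µM nominal final compound concentration / Incubation: 6 min pre-incubation, 100 s read / Technique: Fluo-8 calcium dye fluorescence / Read-out: % activation vs EC15 and EC100 oxytocin / Benchmarks: EC15 oxytocin low, 75 nM oxytocin high / Replicates: singlicate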
# OXTR ag: human OXTR agonism. CHO-OTR cells, Fluo-8 calcium fluorescence; normalized: DMSO 0%, oxytocin 100%. activation, % at 3 µM. 0.32% of 320,000 active;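 active means activation above the mean of all tested compounds plus 3 SD, cutoff set per screening run, cut at about 20% in these data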;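 further: peak over basal fluorescence ratio from a 100 s FLIPR kinetic read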
# V1aR counter: counter-screen for oxytocin receptor agonists: human V1a receptor agonists. CHO-V1R cells, Fluo-8 calcium fluorescence, agonist mode; 0% DMSO, 100% 3 nM vasopressin. 0.25% of 320,000 active. AID 2797. activation, % at 3 µM. P37288;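 active means activation above the mean activation of all tested compounds plus 3 SD, per screening run, cut at about 20% in these data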;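 further: signal is peak over basal fluorescence ratio across a 100 second FLIPR read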
# TAAR1 agonist: agonists of human TAAR1. Q96RJ0. CHO RD-HGA16 TAAR1, Fluo-8 calcium fluorescence; vehicle wells 0%, saturating PEA agonist 100%. activation, % at 3 µM. 0.99% of 360,000 active. AID 624467;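 active means activation above the mean activation of all test compounds in the run plus 3 SD, cut at about 38% in these data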
#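 Assay system: CHO-derived RD-HGA16 cells with stable Gα16 and human TAAR1; timing: 17-24 h seeding, 75 min 37 °C dye, 30 min RT; read-out: % activation from peak over basal fluorescence ratio, DMSO-to-PEA scaled; measured by: kinetic Fluo-8 calcium fluorescence; benchmarks: low control DMSO, high control PEA (EC100); doses: 3 µM single concentration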
# The depositor's hits bear a star; / = no result shown; ! = a repeat was not active.
SMILES,TAAR1 antagonist,OXTR potentiator,OXTR ag,V1aR counter,TAAR1 agonist
COC(=O)[C@@]1(Sc2ccc(C)cc2)CC(=O)N(c2ccc3c(ccn3C)c2)[C@@H]1c1ccccc1,55.0*,/,/,/,3.3
Cc1cc(C(=O)Nc2c(C)nn(Cc3c(Cl)cccc3Cl)c2C)no1,-4.3,1.3,0.1,1.0,13.3
COc1ccc(CCNC(=O)c2ccccc2NC(=O)CN2CCN(c3ccccc3O)CC2)cc1,64.0*,/,/,/,14.5
O=C(O)c1ccc(N/N=C/C=C/c2ccc([N+](=O)[O-])o2)cc1,41.6,-7.8,29.3*,41.1*,33.1
C[C@@H]1CN([C@@H](C)CO)C(=O)c2ccccc2-c2ccccc2CO[C@@H]1CN(C)Cc1ccc(Cl)c(Cl)c1,-3.6,/,/,/,6.0
CCOC(=O)C1CCCN(C(=O)c2ccc(-c3ccc([N+](=O)[O-])cc3)o2)C1 (centres undefined),36.8,-7.3,-2.9,-1.0,49.1*
CCN=C1NC(c2cccc(F)c2)C(C(=O)OC)=C(C)N1Cc1ccccc1C(F)(F)F (centres undefined),-1.9,/,/,/,8.1
C=CCN1C(=O)c2[nH]nc(-c3ccccc3)c2C1c1ccc(C)cc1 (centres undefined),-25.2,/,/,/,7.4
CCCCOc1ccc(-c2nnn(CC(=O)Nc3ncc(CC(=O)OCC)s3)n2)cc1,21.0,-18.6,32.9*,26.9*,42.5*
COc1ccc(OC)c(S(=O)(=O)CC(O)COc2ccccc2Cl)c1 (centres undefined),-7.8,-9.2,2.3,2.1,1.8
N#C/C(=C/c1ccc(N2CCOCC2)o1)c1ccc(Br)cc1,57.1*,-13.8,6.4,1.1,29.0
O=C(NCCc1c[nH]c2ccccc12)C(=O)c1c[nH]c2ccccc12,62.1*,-9.8,3.0,1.1,39.6*
O=C(c1ccc2c(=O)n(Cc3ccccc3)c(=S)[nH]c2c1)N1CCOCC1,-5.0,-9.9,4.1,4.6,4.8
CCN(Cc1cnn(C)c1)C(=O)c1ccc2nc(Cc3ccccc3F)oc2c1,-15.3,/,/,/,-0.7
COc1ccc(/C=C2\CN(Cc3ccccc3)C/C(=C\c3ccc(OC)cc3OC)C2=O)c(OC)c1,57.3*,-22.2,-1.1,0.4,13.3
CCOc1ccc(C(C)NC(=S)NCc2ccc(Cl)cc2)cc1 (centres undefined),21.2,-27.9,16.7,18.2,45.2*
CCn1ncc(C2=NOC(C(=O)NCCc3ccccc3)C2)c1C (centres undefined),43.2,3.9,0.5,1.4,61.1*
O=C(NCCc1ccccc1)c1ccc(NC(=O)C2CCCCC2)cc1,48.9*,/,/,/,4.9
O=C(NCc1ccccc1)[C@@H]1CCCN1C(=O)[C@H]1CCCN1C(=O)c1c(F)cccc1F,-10.6,/,/,/,1.2
COc1cc(NC(=O)c2cc(C)on2)cc(C(=O)Nc2cccc(C(F)(F)F)c2)c1,54.4*!,-12.5,1.9,0.5,5.5
COC(=O)Cc1c([C@H](C)[C@@H](OC)c2ccccc2Br)nnn1Cc1ccccc1,13.8,/,/,/,14.4
Cn1c2ccccc2c(=O)c2c(=O)n(C3CCCCCC3)c(C3CCCCC3)nc21,1.1,/,/,/,37.8*
COc1ccccc1-c1cc(NC=O)c2ncc(-c3ccc(F)cc3)n2c1,51.2*,/,/,/,52.5*
COc1ccc(N2CCN(c3ncnc4c3[nH]c3ccccc34)CC2)cc1,66.5*,-28.5,13.6,10.3,15.0
O=C(CSCc1ccc(Cl)cc1)N/N=C/c1ccc(OCC(=O)Nc2ccccc2)cc1,57.1*,-11.5,2.6,5.7,8.8
SMILES,TAAR1 antagonist,OXTR potentiator,OXTR ag,V1aR counter,TAAR1 agonist
O=C(N[C@H](C(=O)N1CCC[C@H]1C(=O)NCCc1ccccc1Cl)c1ccccc1)c1ccc(Cl)cc1Cl,35.6,/,/,/,29.5
CCOc1ccc(S(=O)(=O)n2cnc(C)c2)cc1,5.4,-9.1,-1.4,0.5,1.3
C=CCn1c(SCCCCCC)nc(O)cc1=O,-5.2,4.4,0.5,-1.2,0.7
C=CCC[C@H](Cc1ccc(F)cc1)C(=O)OC[C@@H](Cc1c[nH]c2ccccc12)NC(=O)[C@H](CC=C)CC(=O)NCCO,50.9*,-5.6,-0.7,-0.1,14.5
CN(c1ccc(C(=O)Nc2cccc(O)c2)cc1)S(=O)(=O)c1ccccc1,9.9,-7.3,2.4,7.8,12.3
O=C(Nc1cccc(S(=O)(=O)NC2=NCCCCC2)c1)c1cc(-c2ccncc2)nc2ccccc12,48.0,1.1,-0.4,-1.1,11.2
CCc1ccc(C(C)NC(=O)Cn2cnc3c(=O)n(C)c(=O)n(C)c32)cc1 (centres undefined),1.0,-6.6,10.1,8.4,37.5*
O=C1NC(Cc2ccccc2)c2nc3ccc(Cl)cc3c(=O)n2-c2cc3ccccc3cc21 (centres undefined),-9.6,/,/,/,0.2
COc1ccc(F)cc1-c1cc(C(=O)NCc2cccc(Cl)c2)[nH]n1,12.3,/,/,/,5.7
CN(Cc1ccccc1)C(=O)COc1cc(Cl)ccc1Cl,/,4.9,-2.3,-1.4,/
CCC(=O)N(Cc1ccco1)c1nc(-c2ccc(OC)cc2)cs1,22.0,-11.4,-0.7,-0.5,1.2
COc1ccc(CCNc2oc(-c3cccc4ccccc34)nc2P(=O)(OC)OC)cc1OC,11.6,-10.3,2.8,4.7,10.8
COc1cc2cc(C(=O)NCCc3c[nH]c4ccccc34)c(N)nc2cc1OC,70.3*,/,/,/,52.2*
CCCN(C(=O)C1=COCCO1)c1c(N)n(Cc2ccccc2)c(=O)[nH]c1=O,-26.6,-10.6,-0.2,-0.2,3.1
Cc1csc2ncnc(N3CCN(C(=S)Nc4ccc(C(F)(F)F)cc4)CC3)c12,-41.5,-18.1,11.0,9.4,1.1
COc1cc(/C=C/CN2CCC(C(=O)NC(c3ccc(F)cc3)c3ccc4ccccc4n3)CC2)ccc1OC(C)=O (centres undefined),22.5,/,/,/,48.9*
ONC(=Nc1ccccc1)c1ccc(Cl)cc1,5.8,-4.2,-1.5,-0.8,3.5
COc1cc(C2(c3ccc(O)c(OC)c3)C(=O)Nc3c(C)cc(Br)cc32)ccc1O,51.2*,-14.7,5.6,4.1,31.0
CC1(C)OC(C)(C)C(=N/O)/C1=N\N,-20.1,/,/,/,2.8
CCOc1cc(-c2nc3ccccn3c2NCC2CCCO2)ccc1O (centres undefined),56.9*,3.5,1.6,1.1,24.4
COc1ccc(C=NN(C)C(=O)Nc2cccc(Cl)c2)cc1OC,18.6,/,/,/,-0.3
CCCNC(=O)c1cc(-c2ccc3c(c2)OCO3)on1,-14.1,-14.9,-0.7,1.9,2.1
N#CC1C(=O)c2ccccc2C1c1ccccc1 (centres undefined),66.7*,/,/,/,9.7
O=C(/C=C/c1ccc(F)cc1)c1cc(Br)ccc1O,-5.1,-5.4,-1.7,-1.7,-2.2
